According to ChEMBL document CHEMBL5058577, “EUbOPEN Chemogenomics Library 2 (Multiplex)” (2022):

Tested on: U2OS
Assay: Multiplex assay against U2OS
Type: toxicity, cell-based
Conditions: human
How it was run: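 Live cells were stained at seeding with Hoechst33342, BioTracker Green Microtubule Cytoskeleton Dye, MitoTracker Red and Annexin V Alexa Fluor 680. Following compound addition, they were imaged on a CQ1 microscope at 37°C and 5% CO2 and gated by CellPathfinder machine learning into Hoechst high-intensity objects or normal cells, with normal cells split into healthy, pyknosed or fragmented nuclei and pyknosed cells into mitotic or apoptotic. Tubulin, mitochondrial-mass and membrane-permeability phenotypes are per cents of healthy-nucleus cells.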

[1] = 12 h, 1 µM, compound concentration 1 uM, replicate 1
[2] = 12 h, 1 µM, compound concentration 1 uM, replicate 2
[3] = 12 h, 10 µM, compound concentration 10 uM, replicate 1
[4] = 12 h, 10 µM, compound concentration 10 uM, replicate 2
[5] = 24 h, 1 µM, compound concentration 1 uM, replicate 1
[6] = 24 h, 1 µM, compound concentration 1 uM, replicate 2
[7] = 24 h, 10 µM, compound concentration 10 uM, replicate 1
[8] = 24 h, 10 µM, compound concentration 10 uM, replicate 2
[9] = 48 h, 1 µM, compound concentration 1 uM, replicate 1
[10] = 48 h, 1 µM, compound concentration 1 uM, replicate 2
[11] = 48 h, 10 µM, compound concentration 10 uM, replicate 1
[12] = 48 h, 10 µM, compound concentration 10 uM, replicate 2

COc1cc2nc(N3CCN(C(=O)c4ccco4)CC3)nc(N)c2cc1OC.Cl [PRAZOSIN HYDROCHLORIDE]
Population Apoptotic (%) [1]: 88%
Population Fragmented Nuclei (%) [1]: 21%
Population Healthy Nuclei (%) [1]: 70%
Population Hoechst High Intensity Objects (%) [1]: 2%
Population Membrane Permeable-Phenotype (%) [1]: 4%
Population Mitochondria Different-Phenotype (%) [1]: 2%
Population Mitotic Cells (%) [1]: 11%
Population Normal (%) [1]: 97%
Population Pyknosed Nuclei (%) [1]: 7%
Population Tubulin-Different-Phenotype (%) [1]: 1%
Total Cell Count [1]: 235
Population Apoptotic (%) [2]: 94%
Population Fragmented Nuclei (%) [2]: 18%
Population Healthy Nuclei (%) [2]: 69%
Population Hoechst High Intensity Objects (%) [2]: 1%
Population Membrane Permeable-Phenotype (%) [2]: 5%
Population Mitochondria Different-Phenotype (%) [2]: 7%
Population Mitotic Cells (%) [2]: 5%
Population Normal (%) [2]: 98%
Population Pyknosed Nuclei (%) [2]: 12%
Population Tubulin-Different-Phenotype (%) [2]: 8%
Total Cell Count [2]: 159
Population Apoptotic (%) [3]: 86%
Population Fragmented Nuclei (%) [3]: 25%
Population Healthy Nuclei (%) [3]: 67%
Population Hoechst High Intensity Objects (%) [3]: 3%
Population Membrane Permeable-Phenotype (%) [3]: 12%
Population Mitochondria Different-Phenotype (%) [3]: 2%
Population Mitotic Cells (%) [3]: 13%
Population Normal (%) [3]: 96%
Population Pyknosed Nuclei (%) [3]: 7%
Population Tubulin-Different-Phenotype (%) [3]: 6%
Total Cell Count [3]: 216
Population Apoptotic (%) [4]: 72%
Population Fragmented Nuclei (%) [4]: 15%
Population Healthy Nuclei (%) [4]: 74%
Population Hoechst High Intensity Objects (%) [4]: 0%
Population Membrane Permeable-Phenotype (%) [4]: 4%
Population Mitochondria Different-Phenotype (%) [4]: 5%
Population Mitotic Cells (%) [4]: 27%
Population Normal (%) [4]: 99%
Population Pyknosed Nuclei (%) [4]: 9%
Population Tubulin-Different-Phenotype (%) [4]: 7%
Total Cell Count [4]: 114
Population Apoptotic (%) [5]: 95%
Population Fragmented Nuclei (%) [5]: 22%
Population Healthy Nuclei (%) [5]: 69%
Population Hoechst High Intensity Objects (%) [5]: 1%
Population Membrane Permeable-Phenotype (%) [5]: 8%
Population Mitochondria Different-Phenotype (%) [5]: 2%
Population Mitotic Cells (%) [5]: 4%
Population Normal (%) [5]: 98%
Population Pyknosed Nuclei (%) [5]: 7%
Population Tubulin-Different-Phenotype (%) [5]: 4%
Total Cell Count [5]: 273
Population Apoptotic (%) [6]: 100%
Population Fragmented Nuclei (%) [6]: 15%
Population Healthy Nuclei (%) [6]: 74%
Population Hoechst High Intensity Objects (%) [6]: 0%
Population Membrane Permeable-Phenotype (%) [6]: 10%
Population Mitochondria Different-Phenotype (%) [6]: 5%
Population Mitotic Cells (%) [6]: 0%
Population Normal (%) [6]: 100%
Population Pyknosed Nuclei (%) [6]: 10%
Population Tubulin-Different-Phenotype (%) [6]: 9%
Total Cell Count [6]: 188
Population Apoptotic (%) [7]: 78%
Population Fragmented Nuclei (%) [7]: 23%
Population Healthy Nuclei (%) [7]: 68%
Population Hoechst High Intensity Objects (%) [7]: 2%
Population Membrane Permeable-Phenotype (%) [7]: 8%
Population Mitochondria Different-Phenotype (%) [7]: 6%
Population Mitotic Cells (%) [7]: 21%
Population Normal (%) [7]: 97%
Population Pyknosed Nuclei (%) [7]: 7%
Population Tubulin-Different-Phenotype (%) [7]: 6%
Total Cell Count [7]: 244
Population Apoptotic (%) [8]: 85%
Population Fragmented Nuclei (%) [8]: 13%
Population Healthy Nuclei (%) [8]: 71%
Population Hoechst High Intensity Objects (%) [8]: 1%
Population Membrane Permeable-Phenotype (%) [8]: 7%
Population Mitochondria Different-Phenotype (%) [8]: 5%
Population Mitotic Cells (%) [8]: 14%
Population Normal (%) [8]: 98%
Population Pyknosed Nuclei (%) [8]: 15%
Population Tubulin-Different-Phenotype (%) [8]: 4%
Total Cell Count [8]: 138
Population Apoptotic (%) [9]: 94%
Population Fragmented Nuclei (%) [9]: 16%
Population Healthy Nuclei (%) [9]: 74%
Population Hoechst High Intensity Objects (%) [9]: 2%
Population Membrane Permeable-Phenotype (%) [9]: 6%
Population Mitochondria Different-Phenotype (%) [9]: 2%
Population Mitotic Cells (%) [9]: 5%
Population Normal (%) [9]: 97%
Population Pyknosed Nuclei (%) [9]: 9%
Population Tubulin-Different-Phenotype (%) [9]: 2%
Total Cell Count [9]: 388
Population Apoptotic (%) [10]: 100%
Population Fragmented Nuclei (%) [10]: 15%
Population Healthy Nuclei (%) [10]: 77%
Population Hoechst High Intensity Objects (%) [10]: 1%
Population Membrane Permeable-Phenotype (%) [10]: 7%
Population Mitochondria Different-Phenotype (%) [10]: 7%
Population Mitotic Cells (%) [10]: 0%
Population Normal (%) [10]: 98%
Population Pyknosed Nuclei (%) [10]: 7%
Population Tubulin-Different-Phenotype (%) [10]: 5%
Total Cell Count [10]: 266
Population Apoptotic (%) [11]: 96%
Population Fragmented Nuclei (%) [11]: 20%
Population Healthy Nuclei (%) [11]: 71%
Population Hoechst High Intensity Objects (%) [11]: 1%
Population Membrane Permeable-Phenotype (%) [11]: 5%
Population Mitochondria Different-Phenotype (%) [11]: 2%
Population Mitotic Cells (%) [11]: 3%
Population Normal (%) [11]: 98%
Population Pyknosed Nuclei (%) [11]: 8%
Population Tubulin-Different-Phenotype (%) [11]: 3%
Total Cell Count [11]: 341
Population Apoptotic (%) [12]: 94%
Population Fragmented Nuclei (%) [12]: 15%
Population Healthy Nuclei (%) [12]: 76%
Population Hoechst High Intensity Objects (%) [12]: 2%
Population Mitochondria Different-Phenotype (%) [12]: 6%
Population Mitotic Cells (%) [12]: 5%
Population Normal (%) [12]: 97%
Total Cell Count [12]: 208
